Here are results for 7 molecules from ChEMBL document CHEMBL1135467 (J Med Chem, 2002).

In test [1] the target is T1, Mu-type opioid receptor (Rattus norvegicus, UniProt P33535). In words: Inhibitory activity against [3H]DAMGO binding to Opioid receptor mu 1 in rat brain membranes. Format: cell membranes. The gist of the method: (§1)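 Rat brain minus cerebellum homogenised in 0.32 M sucrose/10 mM Tris-HCl and spun. The pellet was preincubated 1 h to strip endogenous opioids. GF/B filtration, scintillation counting.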

In test [2] the target is T1, Mu-type opioid receptor. The test is described as follows: Binding affinity towards Opioid receptor mu 1 by displacing [3H]DAMGO in rat brain membranes. Format: cell membranes. The gist of the method:
as §1

The nature of test [3]: Potency for inhibition of forskolin-stimulated cyclic AMP accumulation in SH-SY5Y cells. Format: functional, cell-based. The conditions noted are these: Homo sapiens. The gist of the method:
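SH-SY5Y cells at 85-100% confluence in 24-well plates, in serum-free F12/DMEM with 0.5 mM IBMX, protease inhibitors and DADLE δ-blocker, 10 min at 37 °C. Then 10 µM forskolin plus ligand over a concentration range, 15 min at 37 °C. Ethanol extraction, cAMP measured by commercial kit. Triplicate wells averaged, IC50 fitted.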

T1 sequence (P33535 whole entry): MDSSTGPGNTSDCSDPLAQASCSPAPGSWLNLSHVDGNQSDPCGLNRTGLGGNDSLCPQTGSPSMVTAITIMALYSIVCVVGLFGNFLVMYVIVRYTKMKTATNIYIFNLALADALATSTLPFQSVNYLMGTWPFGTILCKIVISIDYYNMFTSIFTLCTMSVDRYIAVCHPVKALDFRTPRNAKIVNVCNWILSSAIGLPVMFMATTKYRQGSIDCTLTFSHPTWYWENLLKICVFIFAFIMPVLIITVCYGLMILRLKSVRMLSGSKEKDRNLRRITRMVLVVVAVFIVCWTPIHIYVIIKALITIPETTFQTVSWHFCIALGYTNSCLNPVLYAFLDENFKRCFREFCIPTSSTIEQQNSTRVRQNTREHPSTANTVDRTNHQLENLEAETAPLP

The term IC50 denotes the concentration needed to halve the response being measured. High values mean weaker potency, low ones greater potency. The term Ki denotes a dissociation constant, usually derived from enzyme kinetics or from competition with a known ligand. The low end stands for tighter binding, the high end for weaker binding. In test [1], `NC(=O)[C@H](Cc1ccccc1)NC(=O)C[C@H](Cc1c[nH]c2ccccc12)NC(=O)[C@@H]1CCCN1C(=O)[C@@H](N)Cc1ccc(O)cc1` came in with an IC50 of 23.3 nM. In addition, in test [2], the inhibition constant Ki is 73 nM.
With `NC(=O)[C@H](Cc1ccccc1)NC(=O)[C@H](Cc1c[nH]c2ccccc12)NC(=O)C[C@@H]1CCCN1C(=O)[C@@H](N)Cc1ccc(O)cc1`, the values for the IC50 in test [1] and in test [3] were 4 nM and 6.53 nM, respectively. This molecule yielded a Ki in test [2] of 2.1 nM.
In test [3], `C[C@@H](NC(=O)[C@@H](N)Cc1ccc(O)cc1)C(=O)NCC(=O)N(C)[C@@H](Cc1ccccc1)C(=O)NCCO` [DAMGO] showed an IC50 of 1.1 nM.
As to `NC(=O)[C@H](Cc1ccccc1)NC(=O)[C@H](Cc1c[nH]c2ccccc12)NC(=O)C[C@H]1CCCN1C(=O)[C@@H](N)Cc1ccc(O)cc1`, the results for the IC50 in test [1] and in test [3] were 79 nM and 45 nM, respectively. In addition, in test [2], the Ki is 67 nM.
In test [1], `NC(=O)[C@H](Cc1ccccc1)NC(=O)[C@H](Cc1c[nH]c2ccccc12)NC(=O)[C@@H]1CCCN1C(=O)C[C@@H](N)Cc1ccc(O)cc1` registered a half-maximal inhibitory concentration (IC50) of 990 nM. Besides, the inhibition constant (Ki) in test [2] amounted to 26 nM.
With `NC(=O)[C@H](Cc1ccccc1)NC(=O)[C@H](Cc1c[nH]c2ccccc12)NC(=O)[C@@H]1CCCN1C(=O)[C@@H](N)Cc1ccc(O)cc1` [ENDOMORPHIN-1], the 50% inhibitory concentration (IC50) in test [3] was 19.1 nM.
For `NC(=O)C[C@H](Cc1ccccc1)NC(=O)[C@H](Cc1c[nH]c2ccccc12)NC(=O)[C@@H]1CCCN1C(=O)[C@@H](N)Cc1ccc(O)cc1`, the IC50 in test [1] was determined as 80.1 nM. The affinity in test [2] corresponds to a Ki of 79 nM.
